In ChEMBL document CHEMBL1156074, “Diazo transfer-click reaction route to new, lipophilic teicoplanin and ristocetin aglycon derivatives with high antibacterial and anti-influenza virus activity: an aggregation and receptor binding study” (J Med Chem, 2009):
≈ marks a conversion by molar mass, not a printed value. Calls of active or inactive are those of the source.

Key:
H3N2 subtype [1] = test: Antiviral activity against Influenza A virus (A/Hong Kong/7/87(H3N2)) assessed as cell viability by cell-based MTS assay; type: functional, organism-based; settings: A/Hong Kong/7/1987(H3N2)
Summary of the method: (§1)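 Cell-based influenza assay. The read-out is cell viability by the colorimetric formazan-based MTS assay. EC50 is the concentration giving 50% inhibition of the virus-induced cytopathic effect.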

Influenza A virus [2] = test: Antiviral activity against Influenza A virus (A/Puerto Rico/8/34(H1N1)) assessed as inhibition of virus-induced cytopathic effect by cell-based assay; type: functional, organism-based, A/Puerto Rico/8/1934(H1N1)
Summary of the method: (§2)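 Virus-induced cytopathic effect is scored visually in infected cell cultures. EC50 is defined as the compound concentration producing 50% inhibition of the CPE. A compound is recorded as not active when there is no inhibition at the highest concentration tested or at a subtoxic concentration.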

Influenza A virus [3] = test: Antiviral activity against Influenza A virus (A/Puerto Rico/8/34(H1N1)) assessed as cell viability by cell-based MTS assay; type: functional, organism-based; settings: A/Puerto Rico/8/1934(H1N1); summary of the method: as §1
Influenza B virus [4] = test: Antiviral activity against Influenza B virus (B/Hong Kong/5/72) assessed as cell viability at subtoxic concentration by cell-based MTS assay; type: functional; settings: B/Hong Kong/05/1972
H3N2 subtype [5] = test: Antiviral activity against Influenza A virus (A/Hong Kong/7/87(H3N2)) assessed as inhibition of virus-induced cytopathic effect by cell-based assay; type: functional, organism-based; settings: A/Hong Kong/7/1987(H3N2); summary of the method: as §2
Influenza B virus [6] = test: Antiviral activity against Influenza B virus (B/Hong Kong/5/72) assessed as inhibition of virus-induced cytopathic effect at highest concentration by cell-based assay; type: functional; settings: B/Hong Kong/05/1972; summary of the method: as §2
Influenza B virus [7] = test: Antiviral activity against Influenza B virus (B/Hong Kong/5/72) assessed as cell viability by cell-based MTS assay; type: functional; settings: B/Hong Kong/05/1972; summary of the method: as §1
[8] = tested on: Staphylococcus epidermidis; test: Antibacterial activity against Staphylococcus epidermidis after 18 hrs by broth microdilution method; type: functional
Staphylococcus aureus [9] = test: Antibacterial activity against methicillin-sensitive Staphylococcus aureus ATCC 33591 after 18 hrs by broth microdilution method; type: functional; settings: ATCC 33591, 18 h
Bacillus subtilis [10] = test: Antibacterial activity against Bacillus subtilis ATCC 6633 after 18 hrs by broth microdilution method; type: functional; settings: ATCC 6633, 18 h
Enterococcus faecalis [11] = test: Antibacterial activity against vancomycin and teicoplanin-sensitive Enterococcus faecalis ATCC 29212 after 18 hrs by broth microdilution method; type: functional; settings: ATCC 29212, 18 h
Enterococcus faecalis [12] = test: Antibacterial activity against vancomycin and teicoplanin-resistant Enterococcus faecalis 15376 harboring vanA gene after 18 hrs by broth microdilution method; type: functional; settings: Enterococcus faecalis, 15376, 18 h
Staphylococcus aureus [13] = test: Antibacterial activity against methicillin-sensitive Staphylococcus aureus ATCC 29213 after 18 hrs by broth microdilution method; type: functional; settings: ATCC 29213, 18 h
Enterococcus faecalis [14] = test: Antibacterial activity against vancomycin-resistant and teicoplanin-sensitive Enterococcus faecalis ATCC 51299 harboring vanB gene after 18 hrs by broth microdilution method; type: functional; settings: ATCC 51299, 18 h
Influenza B virus [15] = test: Antiviral activity against Influenza B virus (B/Hong Kong/5/72) assessed as inhibition of virus-induced cytopathic effect by cell-based assay; type: functional; settings: B/Hong Kong/05/1972; summary of the method: as §2
[16] = tested on: Staphylococcus epidermidis; test: Antibacterial activity against biofilm of Staphylococcus epidermidis ATCC 35984 after 18 hrs by broth microdilution method; type: functional; settings: RP62A
[17] = Octanol-aqueous buffer partition coefficient, log P at pH 7 by shake-flask method; type: physicochemical
Enterococcus = test: Antibacterial activity against vancomycin and teicoplanin-resistant Enterococcus harboring vanA resistance gene; type: functional
[18] = tested on: Staphylococcus epidermidis; test: Bactericidal activity against Staphylococcus epidermidis after overnight incubation; type: functional
Enterococcus faecalis [19] = test: Bactericidal activity against vancomycin-resistant and teicoplanin-sensitive Enterococcus faecalis ATCC 51299 harboring vanB gene after overnight incubation; type: functional
Influenza A virus [20] = test: Antiviral activity against Influenza A virus (A/Puerto Rico/8/34(H1N1)) assessed as inhibition of virus-induced cytopathic effect at highest concentration by cell-based assay; type: functional, organism-based; settings: A/Puerto Rico/8/1934(H1N1); summary of the method: as §2
Staphylococcus aureus [21] = test: Bactericidal activity against methicillin-sensitive Staphylococcus aureus ATCC 29213 after overnight incubation; type: functional
Bacillus subtilis [22] = test: Bactericidal activity against Bacillus subtilis ATCC 6633 after overnight incubation; type: functional
Influenza A virus [23] = test: Antiviral activity against Influenza A virus (A/Puerto Rico/8/34(H1N1)) assessed as cell viability at subtoxic concentration by cell-based MTS assay; type: functional, organism-based; settings: A/Puerto Rico/8/1934(H1N1)
H3N2 subtype [24] = test: Antiviral activity against Influenza A virus (A/Hong Kong/7/87(H3N2)) assessed as inhibition of virus-induced cytopathic effect at highest concentration by cell-based assay; type: functional, organism-based; settings: A/Hong Kong/7/1987(H3N2); summary of the method: as §2
H3N2 subtype [25] = test: Antiviral activity against Influenza A virus (A/Hong Kong/7/87(H3N2)) assessed as cell viability at subtoxic concentration by cell-based MTS assay; type: functional, organism-based; settings: A/Hong Kong/7/1987(H3N2)
Staphylococcus aureus [26] = test: Bactericidal activity against methicillin-sensitive Staphylococcus aureus ATCC 33591 after overnight incubation; type: functional
[27] = tested on: Staphylococcus epidermidis; test: Bactericidal activity against biofilm of Staphylococcus epidermidis ATCC 35984 after overnight incubation; type: functional; settings: RP62A
Enterococcus faecalis [28] = test: Bactericidal activity against vancomycin and teicoplanin-sensitive Enterococcus faecalis ATCC 29212 after overnight incubation; type: functional
Enterococcus faecalis [29] = test: Bactericidal activity against vancomycin and teicoplanin-resistant Enterococcus faecalis 15376 harboring vanA gene after overnight incubation; type: functional
[30] = Influenza A virus, A/Puerto Rico/8/1934(H1N1)

CC(N)C12CC3CC(CC(C3)C1)C2 (centres undefined) [RIMANTADINE]
EC50 (H3N2 subtype [1]): 0.2 µM
EC50 (Influenza A virus [2]; [30]): 10 µM
EC50 (Influenza A virus [3]): 13 µM
inhibition (Influenza B virus [4]): inactive
EC50 (H3N2 subtype [5]): 0.1 µM
inhibition (Influenza B virus [6]): inactive

CCCCCCCCCCOCc1cn([C@H]2C(=O)N[C@H]3C(=O)N[C@H](C(=O)N[C@H]4C(=O)N[C@H]5C(=O)N[C@H](C(=O)N[C@@H](C(=O)OC)c6cc(O)cc(O)c6-c6cc5ccc6O)[C@H](O)c5ccc(cc5)Oc5cc4cc(c5O)Oc4ccc(cc4)[C@H]3O)c3cc(O)c(C)c(c3)Oc3cc2ccc3O)nn1
EC50 (Influenza B virus [7]): 0.2 µM
MIC [8]: > 256 µg/mL
EC50 (H3N2 subtype [1]): 0.5 µM
MIC (Staphylococcus aureus [9]): > 256 µg/mL
EC50 (Influenza A virus [2]; [30]): 0.1 µM
EC50 (Influenza A virus [3]): 0.1 µM
MIC (Bacillus subtilis [10]): > 256 µg/mL
MIC (Enterococcus faecalis [11]): > 256 µg/mL
MIC (Enterococcus faecalis [12]): > 256 µg/mL
MIC (Staphylococcus aureus [13]): > 256 µg/mL
MIC (Enterococcus faecalis [14]): > 256 µg/mL
EC50 (H3N2 subtype [5]): 0.2 µM
EC50 (Influenza B virus [15]): 0.2 µM
MIC [16]: > 256 µg/mL

COC(=O)[C@@H]1NC(=O)[C@H]2NC(=O)[C@H](NC(=O)[C@@H]3NC(=O)[C@H]4NC(=O)[C@H](NC(=O)[C@H](N=[N+]=[N-])c5ccc(O)c(c5)Oc5cc4cc(O)c5C)[C@H](O)c4ccc(cc4)Oc4cc3cc(c4O)Oc3ccc(cc3)[C@H]2O)c2ccc(O)c(c2)-c2c(O)cc(O)cc21
logD [17]: 0.29
inhibition (Influenza B virus [4]): inactive
inhibition (Influenza B virus [6]): inactive

CN[C@H](CC(C)C)C(=O)N[C@H]1C(=O)N[C@@H](CC(N)=O)C(=O)N[C@H]2C(=O)N[C@H]3C(=O)N[C@H](C(=O)N[C@H](C(=O)O)c4cc(O)cc(O)c4-c4cc3ccc4O)[C@H](O[C@H]3C[C@](C)(N)[C@@H](O)[C@H](C)O3)c3ccc(c(Cl)c3)Oc3cc2cc(c3O[C@@H]2O[C@H](CO)[C@@H](O)[C@H](O)[C@H]2O[C@H]2C[C@](C)(NCc3ccc(-c4ccc(Cl)cc4)cc3)[C@@H](O)[C@H](C)O2)Oc2ccc(cc2Cl)[C@H]1O [ORITAVANCIN]
MIC (Enterococcus): < 1 µg/mL

COC(=O)[C@@H]1NC(=O)[C@H]2NC(=O)[C@H](NC(=O)[C@@H]3NC(=O)[C@H]4NC(=O)[C@@H](Cc5ccc(c(Cl)c5)Oc5cc3cc(c5O)Oc3ccc(cc3Cl)[C@H]2O)NC(=O)[C@H](N=[N+]=[N-])c2ccc(O)c(c2)Oc2cc(O)cc4c2)c2ccc(O)c(c2)-c2c(O)cc(O)cc21 [METHYL ESTER OF AZIDO TEICOPLANIN AGLYCON]
MIC [8]: 64 µg/mL (≈ 51.7 µM)
MBC [18]: 256 µg/mL (≈ 207 µM)
MBC (Enterococcus faecalis [19]): 256 µg/mL (≈ 207 µM)
MIC (Staphylococcus aureus [9]): 64 µg/mL (≈ 51.7 µM)
inhibition (Influenza A virus [20]): inactive
MBC (Staphylococcus aureus [21]): 256 µg/mL (≈ 207 µM)
MIC (Bacillus subtilis [10]): 2 µg/mL (≈ 1.61 µM)
MBC (Bacillus subtilis [22]): 4 µg/mL (≈ 3.23 µM)
inhibition (Influenza A virus [23]): inactive
MIC (Enterococcus faecalis [11]): 128 µg/mL (≈ 103 µM)
MIC (Enterococcus faecalis [12]): 128 µg/mL (≈ 103 µM)
MIC (Staphylococcus aureus [13]): 64 µg/mL (≈ 51.7 µM)
inhibition (H3N2 subtype [24]): inactive
MIC (Enterococcus faecalis [14]): 128 µg/mL (≈ 103 µM)
inhibition (H3N2 subtype [25]): inactive
inhibition (Influenza B virus [4]): inactive
MBC (Staphylococcus aureus [26]): 256 µg/mL (≈ 207 µM)
inhibition (Influenza B virus [6]): inactive
MIC [16]: 64 µg/mL (≈ 51.7 µM)
MBC [27]: 256 µg/mL (≈ 207 µM)
MBC (Enterococcus faecalis [28]): 256 µg/mL (≈ 207 µM)
MBC (Enterococcus faecalis [29]): 256 µg/mL (≈ 207 µM)

NC(=O)c1ncn([C@@H]2O[C@H](CO)[C@@H](O)[C@H]2O)n1 [RIBAVIRIN]
EC50 (Influenza B virus [7]): 3.6 µM
EC50 (H3N2 subtype [1]): 6 µM
EC50 (Influenza A virus [2]): 9 µM
EC50 (Influenza A virus [3]): 9.7 µM
EC50 (H3N2 subtype [5]): 9 µM
EC50 (Influenza B virus [15]): 9 µM

CCCCCCCCCCOCc1cn([C@H]2C(=O)N[C@@H]3Cc4ccc(c(Cl)c4)Oc4cc5cc(c4O)Oc4ccc(cc4Cl)[C@@H](O[C@@H]4O[C@H](CO)[C@@H](O)[C@H](O)[C@H]4NC(C)=O)[C@@H]4NC(=O)[C@H](NC(=O)[C@@H]5NC(=O)[C@@H](NC3=O)c3cc(O)cc(c3)Oc3cc2ccc3O)c2ccc(O)c(c2)-c2c(O)cc(O)cc2[C@H](C(=O)OC)NC4=O)nn1
MIC [8]: 1 µg/mL (≈ 0.61 µM)
MBC [18]: 1 µg/mL (≈ 0.61 µM)
MBC (Enterococcus faecalis [19]): 128 µg/mL (≈ 78.1 µM)
MIC (Staphylococcus aureus [9]): 0.5 µg/mL (≈ 0.305 µM)
inhibition (Influenza A virus [20]): inactive
MBC (Staphylococcus aureus [21]): 1 µg/mL (≈ 0.61 µM)
MIC (Bacillus subtilis [10]): 2 µg/mL (≈ 1.22 µM)
MBC (Bacillus subtilis [22]): 4 µg/mL (≈ 2.44 µM)
inhibition (Influenza A virus [23]): inactive
MIC (Enterococcus faecalis [11]): 2 µg/mL (≈ 1.22 µM)
MIC (Enterococcus faecalis [12]): 2 µg/mL (≈ 1.22 µM)
MIC (Staphylococcus aureus [13]): 1 µg/mL (≈ 0.61 µM)
inhibition (H3N2 subtype [24]): inactive
MIC (Enterococcus faecalis [14]): 2 µg/mL (≈ 1.22 µM)
inhibition (H3N2 subtype [25]): inactive
inhibition (Influenza B virus [4]): inactive
MBC (Staphylococcus aureus [26]): 0.5 µg/mL (≈ 0.305 µM)
inhibition (Influenza B virus [6]): inactive
MIC [16]: 1 µg/mL (≈ 0.61 µM)
MBC [27]: 1 µg/mL (≈ 0.61 µM)
MBC (Enterococcus faecalis [28]): 256 µg/mL (≈ 156 µM)
MBC (Enterococcus faecalis [29]): 256 µg/mL (≈ 156 µM)

COC(=O)[C@H]1NC(=O)[C@H]2NC(=O)[C@H](NC(=O)[C@@H]3NC(=O)[C@H]4NC(=O)[C@H](NC(=O)[C@H](N=[N+]=[N-])c5ccc(O)c(c5)Oc5cc4cc(O)c5C)[C@H](O)c4ccc(cc4)Oc4cc3cc(c4O)Oc3ccc(cc3)[C@H]2O)c2ccc(O)c(c2)-c2c(O)cc(O)cc21
EC50 (H3N2 subtype [1]): 9.2 µM
EC50 (Influenza A virus [2]; [30]): 9 µM
EC50 (Influenza A virus [3]): 8.8 µM
EC50 (H3N2 subtype [5]): 20 µM

NC12CC3CC(CC(C3)C1)C2 [AMANTADINE]
EC50 (H3N2 subtype [1]): 0.4 µM
EC50 (Influenza A virus [2]; [30]): 45 µM
EC50 (Influenza A virus [3]): 35 µM
inhibition (Influenza B virus [4]): inactive
EC50 (H3N2 subtype [5]): 0.8 µM
inhibition (Influenza B virus [6]): inactive
